26 compounds from ChEMBL document CHEMBL4431330, “3-Arylpropionylhydroxamic acid derivatives as Helicobacter pylori urease inhibitors: Synthesis, molecular docking and biological evaluation” (Bioorg Med Chem, 2016) can be followed below.

pIC50, pKi: −log10 of the molar value. The source made the active and inactive calls. The rule behind the calls is not given here.

What is called pIC50 is the negative decadic logarithm of the IC50, by convention in mol/L. What is called pKi is the Ki on a negative log10 scale, so that one unit is a factor of ten.

Data set [1] has as its target T1, Urease subunit alpha/Urease subunit beta (Helicobacter pylori (strain ATCC 700392 / 26695) (Campylobacterpylori), UniProt P69996). The data set is described as follows: Inhibition of Helicobacter pylori urease using urea as substrate assessed as ammonia production after 50 mins by indophenol method. The class given is protein-complex assay. The method in brief: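 Urease prepared from H. pylori grown 24 h at 37 °C in Brucella broth with 10% heat-inactivated horse serum under microaerobic conditions. Cells washed in PBS pH 7.4, sonicated with protease inhibitors, desalted on Sephadex G-25, stored in glycerol at 4 °C. Enzyme (10 U) pre-incubated with compound 50 min at 37 °C. Ammonia read by absorbance (indophenol method).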

Data set [2] concerns the target T1, Urease subunit alpha/Urease subunit beta. The data set is described as follows: Substrate inhibition of Helicobacter pylori urease in presence of >4 mM urea by indophenol method. The class given is protein-complex assay. The method in brief:
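No inhibitor. H. pylori urease velocity (indophenol ammonia read-out) was measured against a range of urea concentrations. Km and the substrate-inhibition constant Ksi were obtained by nonlinear least-squares fitting of V = Vmax[S]/(Km + [S] + [S]²/Ksi).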

A short description of data set [3]: Protein binding in rabbit plasma after 20 mins by ultra-filtration method. The class given is ADME, cell-free, Oryctolagus cuniculus. Conditions: read-out: PPB (converted). The method in brief: (§1)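 Ultrafiltration, in triplicate. Compound was incubated with human plasma or freshly collected rabbit plasma for 20 min at 37 °C. Samples were then centrifuged through filter devices at 5000 r/min for 15 min at 37 °C. Initial plasma and ultrafiltrate were diluted 8-fold and read by UV-vis. Nonspecific membrane binding was corrected using PBS spiked at the same concentration. % bound = (1 − Cf/(C0(1−NBS)))×100.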

For data set [4], the target named is T2, Urease subunit alpha/Urease subunit beta (Helicobacter pylori (strain ATCC 700392 / 26695) (Campylobacterpylori)) (UniProt P69996+P14916). The data set is described as follows: Mixed inhibition of Helicobacter pylori urease assessed as dissociation of enzyme-urea-inhibitor complex by non-linear fitting analysis.
T2 sequence (P14916 whole entry, looked up): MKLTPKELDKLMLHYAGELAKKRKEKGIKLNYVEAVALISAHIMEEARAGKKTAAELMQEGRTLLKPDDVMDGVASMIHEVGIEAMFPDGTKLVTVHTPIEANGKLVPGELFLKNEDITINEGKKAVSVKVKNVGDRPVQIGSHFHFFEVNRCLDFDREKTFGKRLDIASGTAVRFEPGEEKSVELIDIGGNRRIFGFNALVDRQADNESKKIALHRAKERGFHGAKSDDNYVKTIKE
T2 sequence (P69996 whole entry, looked up): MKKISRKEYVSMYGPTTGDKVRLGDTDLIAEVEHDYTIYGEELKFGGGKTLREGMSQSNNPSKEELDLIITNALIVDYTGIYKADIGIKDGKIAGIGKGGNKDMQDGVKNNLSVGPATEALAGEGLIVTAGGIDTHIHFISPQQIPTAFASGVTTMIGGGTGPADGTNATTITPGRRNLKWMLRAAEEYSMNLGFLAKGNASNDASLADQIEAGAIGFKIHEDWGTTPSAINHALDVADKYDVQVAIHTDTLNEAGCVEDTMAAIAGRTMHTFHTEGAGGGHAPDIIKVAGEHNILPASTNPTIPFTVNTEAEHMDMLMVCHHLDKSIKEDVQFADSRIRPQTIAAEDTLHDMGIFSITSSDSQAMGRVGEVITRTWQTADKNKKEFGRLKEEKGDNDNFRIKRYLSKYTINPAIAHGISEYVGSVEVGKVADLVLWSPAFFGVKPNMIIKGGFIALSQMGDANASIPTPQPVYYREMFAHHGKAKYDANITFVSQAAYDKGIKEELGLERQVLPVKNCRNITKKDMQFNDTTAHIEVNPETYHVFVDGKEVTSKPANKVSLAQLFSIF
Data set [5] is described as follows: Protein binding in human plasma after 20 mins by ultra-filtration method. In kind it is ADME, cell-free. Conditions: read-out: PPB (converted). The method in brief:
as §1

Data set [6] has as its target T1, Urease subunit alpha/Urease subunit beta. The data set is described as follows: Inhibition of Helicobacter pylori urease using urea as substrate assessed as inhibition constant for enzyme-urea-inhibitor complex by non-linear fitting analysis. The class given is protein-complex assay. The method in brief:
(§2)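 Urease came from H. pylori grown 24 h at 37 °C in Brucella broth with 10% heat-inactivated horse serum under microaerobic conditions. Washed cells were sonicated with protease inhibitors, desalted on Sephadex G-25, and stored in glycerol. Ammonia production rate (indophenol) was measured across urea gradients below 4 mM at each inhibitor level. V–[S] curves were fitted nonlinearly. Fitted constants b and c were plotted linearly against [I], and Ki and Ki′ were taken from the X-axis intercepts.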

The target of data set [7] is T2, Urease subunit alpha/Urease subunit beta (Helicobacter pylori (strain ATCC 700392 / 26695) (Campylobacterpylori)). The data set is described as follows: Potency index, ratio of acetohydroxamic acid IC50 to compound IC50 for Helicobacter pylori urease. In kind it is protein-complex assay. The procedure, abridged:
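Ratio of the acetohydroxamic acid IC50 to the compound IC50. […] Ammonia formed from urea was then read by the Weatherburn indophenol method.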

For data set [8], the target named is T1, Urease subunit alpha/Urease subunit beta. Nature of the data set: Inhibition of Helicobacter pylori urease using urea as substrate assessed as inhibition constant for enzyme-inhibitor complex by non-linear fitting analysis. The class given is protein-complex assay. The procedure, abridged: as §2

T1 sequence (P69996 whole entry): as the sequence (P69996 whole entry, looked up) above
T1 sequence (P14916 whole entry, further chain): as the sequence (P14916 whole entry, looked up) above

For `CN(O)C(=O)CC(O)c1ccc(F)cc1` (stereo not drawn), in data set [1], the pIC50 is 4.11.

Turning to `CN(O)C(=O)CC(O)c1ccc(N(C)C)cc1` (stereo not drawn), the pIC50 in data set [1] is 3.54. On to `COc1cc(C(O)CC(=O)N(C)O)ccc1OCc1ccccc1` (stereo not drawn), for which, in data set [1], the pIC50 was 3.59.

In the case of `CN(O)C(=O)CC(O)c1cc(Cl)ccc1O` (stereo not drawn), the pIC50 in data set [1] is 4.52. As to `CN(O)C(=O)CC(O)c1cccc(Cl)c1Cl` (stereo not drawn), the pIC50 in data set [1] was 4.02. As for `NC(N)=O` [UREA], in data set [2], the pKi is 2.19. For `CN(O)C(=O)CC(O)c1cccc(Br)c1` (stereo not drawn), the pIC50 in data set [1] was 4.11. On the same count and under the same terms, next, `COc1ccc(C(O)CC(=O)N(C)O)cc1OC` (stereo not drawn): 3.39; `CN(O)C(=O)CC(O)c1ccc(OCc2ccccc2)c(OCc2ccccc2)c1` (stereo not drawn): 3.42. `CN(O)C(=O)CC(O)c1cc(Cl)ccc1OCc1ccccc1` (stereo not drawn): the pIC50 in data set [1] was 4.58. The same measure, in the same setting: in the case of `O=C(CC(O)c1ccc(Cl)cc1Cl)NO` (stereo not drawn) it was 4.87; in that of `CN(O)C(=O)CC(O)c1cccc(Cl)c1` (stereo not drawn), 4.32; in that of `COc1ccc(C(O)CC(=O)N(C)O)cc1` (stereo not drawn), 3.48. The same measure, in the same setting: next, `CN(O)C(=O)CC(O)c1ccc(Br)cc1` (stereo not drawn): 4.01; `CC(=O)NO` [ACETOHYDROXAMIC ACID]: 4.62. On to `O=C(CC(O)c1cc(Cl)ccc1O)NO` (stereo not drawn), for which the results for the fraction unbound at 20 min in data set [3] and in data set [5] were 0.548 and 0.472, respectively. In data set [4], the inhibition entry was “Active”. Also, the pKi in data set [6] was 5.92; in data set [8], 5.32. The pIC50 in data set [1] was 5.96. Further, the Ratio IC50 in data set [7] is > 20.

As to `CN(O)C(=O)CC(O)c1ccc(Cl)cc1` (stereo not drawn), the pIC50 in data set [1] was 4.06. Still for that read-out and setting: next, `COc1cccc(C(O)CC(=O)N(C)O)c1` (stereo not drawn): 4.05; `CN(O)C(=O)CC(O)c1ccc(OCc2ccccc2)cc1` (stereo not drawn): 3.70. The same measure, in the same setting: next, `CN(O)C(=O)CC(O)c1cccc(F)c1` (stereo not drawn): 4.15. Still for that read-out and setting: in the case of `CN(O)C(=O)CC(O)c1ccc(Cl)c(Cl)c1` (stereo not drawn) it was 4.04. As to `CN(O)C(=O)CC(O)c1ccc(Cl)cc1Cl` (stereo not drawn), the pIC50 in data set [1] is 3.44. `CN(O)C(=O)CC(O)c1c(Cl)cccc1Cl` (stereo not drawn): the pIC50 in data set [1] is 4.11. Turning to `CN(O)C(=O)CC(O)c1ccccc1Cl` (stereo not drawn), the negative logarithm of the IC50 (pIC50) in data set [1] was 4.25. In the case of `O=C(CC(O)c1cc(Cl)ccc1OCc1ccccc1)NO` (stereo not drawn), the values for the fraction unbound at 20 min in data set [3] and in data set [5] were 0.562 and 0.626, respectively. Moreover, the inhibition entry in data set [4] was “Active”. In addition, the pKi in data set [6] is 6.43; in data set [8], 6.39. Further, the pIC50 in data set [1] was 6.82. For the same compound, the Ratio IC50 in data set [7] was > 20. On to `COc1ccccc1C(O)CC(=O)N(C)O` (stereo not drawn), for which, in data set [1], the pIC50 is 4.08.
